Assay results from different studies.
Compare with care: the assays were run in different laboratories.
TEK: Angiopoietin-1 receptor (TEK, Homo sapiens, UniProt Q02763)

| Structure (SMILES) | target | test | conditions | quantity | result |
| --- | --- | --- | --- | --- | --- |
| CCc1ccccc1C(=O)Nc1n[nH]c2c(C)c(F)c(C3C(C#N)=C(C)N(C)C(C)=C3C#N)cc12 | TEK | cell-free assay, competition with immobilised ligand | 1 µM | remaining binding | 91% |
| O=C(CSc1nc2nccnc2c(=O)n1CCc1ccccc1)Nc1nccs1 | TEK | enzyme activity, inhibitor | 10 µM | inhibition | 6% |
| COc1cc2ncnc(Nc3ccc(Oc4ccccc4)c(C)c3C)c2cc1OC | TEK | enzyme activity, inhibitor | 1 µM | inhibition | 6% |
| CC(C)(O)[C@H]1CC[C@H](Nc2ccc3ncc(-c4cccc(C(F)(F)F)c4)n3n2)CC1 | TEK | enzyme activity, inhibitor | 1 µM | remaining activity | 89% |
| Cc1ccc(C(=O)Nc2ccc(CN3CCN(C)CC3)c(C(F)(F)F)c2)cc1C#Cc1cnc2cccnn12 | TEK | cell-free assay | 23.5 nM | remaining signal | 5.2% |
| COc1cc(Nc2cnc(C#N)c(O[C@H](C)CN(C)C)n2)ncc1-c1cnn(C)c1 | TEK | enzyme activity, inhibitor, radiometric | 1 µM | remaining activity | 102% |
| COc1cc(/C=C/C(=O)CC(=O)/C=C/c2ccc(O)c(OC)c2)ccc1O | TEK | enzyme activity, inhibitor | 1 µM | activity vs control | 112% |
| Cc1[nH]c(/C=C2\C(=O)Nc3ccc(F)cc32)c(C)c1C(=O)N[C@H]1CCN(C(=O)N(C)C)C1 | TEK | enzyme activity, inhibitor | 1 µM | remaining activity | 87% |
| CCOCCn1cc(C(=O)Nc2ccc(-n3nc(-c4cccnc4)cc3C(F)(F)F)cn2)ccc1=O | TEK | cell-free assay, competition with immobilised ligand | 1 µM | remaining binding | 87% |
| O=C(Nc1cnn(-c2csc(C(=O)NC3COC3)c2)c1)Nc1c(F)cccc1Cl | TEK | enzyme activity, inhibitor | 5 µM | remaining activity | 105% |
| Cc1ccc(Nc2nccc(N(C)c3ccc4c(C)n(C)nc4c3)n2)cc1S(N)(=O)=O | TEK | cell-free assay | 0.5 µM | remaining signal | 69.3% |
| CCOc1cc(-c2nncn2C)ccc1Nc1ncc2cc(C)nc(NCC(C)(C)C)c2n1 | TEK | enzyme activity, inhibitor, FRET | 1 µM | inhibition | < 15% |
| CCN(CC)CCNC(=O)c1c(C)[nH]c(/C=C2\C(=O)Nc3ccc(F)cc32)c1C | TEK | enzyme activity, inhibitor | 10 µM | inhibition | 74% |
| Cc1cnc(NC2CCOCC2)nc1-n1cnc(C(=O)NC(CN)c2cc(F)cc(Cl)c2)c1 (stereo not shown) | TEK | enzyme activity, inhibitor, radiometric | 1 µM | remaining activity | 105% |
| Cc1ccc(C(=O)NCc2ccsc2)cc1C#Cc1cn(C(C)C)c2ncnc(N)c12 | TEK | enzyme activity, inhibitor | 1 µM | activity vs control | 6% |
| CNCc1ccc(-c2cc(-c3nc(-c4ccc(S(=O)(=O)C(C)C)cc4)cnc3N)on2)cc1 | TEK | enzyme activity, inhibitor | 2 µM | inhibition | 44% |

| Structure (SMILES) | target | test | conditions | quantity | result |
| --- | --- | --- | --- | --- | --- |
| CNCc1ccccc1-c1csc([C@@H](C)Nc2nc(C)nc3cc(OC)c(OC)cc23)c1 | TEK | cell-free assay, competition with immobilised ligand | 1 µM | remaining binding | 87% |
| Cc1cc(NC(=O)c2cccc3cc(-c4cccc5[nH]nc(N)c45)ccc23)ccc1F | Angiopoietin-1 receptor (TEK, Homo sapiens, UniProt Q02763, Y897S) | enzyme activity, inhibitor | 0.1 µM | activity vs control | 103% |
| CC(C)(C)c1nc2c(s1)c1nc(N)ncc1c1ccc(NS(=O)(=O)c3c(F)cccc3F)c(F)c12 | TEK | enzyme activity, inhibitor, radiometric | 1 µM | remaining activity | 79% |
| O=C1Nc2ccc(Cl)cc2C1=Cc1cc(Cl)c(O)c(Cl)c1 | TEK | cell-free assay | 0.5 µM | remaining signal | 93% |
| CCCOc1ccc([C@H]2[C@H](C(=O)O)[C@@H](c3ccc4c(c3)OCO4)CN2CC(=O)Nc2c(CC)cccc2CC)cc1 | TEK | cell-free assay, competition with immobilised ligand | 1 µM | remaining binding | 100% |
| CNC(=O)c1cc2c(Oc3ccc(NC(=O)C4(C(=O)Nc5ccc(F)cc5)CC4)cc3)ccnc2cc1OC | TEK | enzyme activity, inhibitor, radiometric | 1 µM | inhibition | 99% |
| O=C1NC(=O)c2cc(Nc3ccc(F)cc3)c(Nc3ccc(F)cc3)cc21 | TEK | cell-free assay | 0.5 µM | remaining signal | 97.6% |
| CC(C)CC(=O)N1CCc2nc(-c3ccc(Br)cc3)nc(N(C)Cc3ccccc3)c2C1 | TEK | cell-free assay, competition with immobilised ligand | 0.1 µM | remaining binding | 100% |
| CCCOc1ccc(OC)c(F)c1C(=O)c1ccc(C(=O)N[C@@H]2CNC[C@H]2NC(=O)c2ccc3[nH]ncc3c2)cc1 | TEK | enzyme activity, inhibitor | 10 µM | remaining activity | 49% |
| O=C(Nc1cnc(Oc2ccc(F)cc2)nc1)N1CCc2ncccc2[C@@H]1c1ccc(F)cc1 | TEK | cell-free assay, competition with immobilised ligand | 1 µM | remaining binding | 93% |
| Cc1ccc(NC(=O)c2ccc(C)c(C(F)(F)F)c2)cc1C#Cc1nn(C2CCC(O)CC2)c2ncnc(N)c12 (stereo not shown) | Angiopoietin-1 receptor (TEK, Homo sapiens, UniProt Q02763, R849W) | cell-free assay | 10 µM | remaining signal | 0% |
| CC1=C(C#N)[C@@H](c2ccc3[nH]nc(C)c3c2)C(C#N)=C(c2ccc(Cl)cc2)N1 | TEK | cell-free assay, competition with immobilised ligand | 1 µM | remaining binding | 74.5% |
| CCN(CC)c1ccc(C2=NNC(=O)CC2C)cc1[N+](=O)[O-] (stereo not shown) | TEK | enzyme activity, inhibitor | 10 µM | remaining activity | 24% |
| Cc1c[nH]c2nccc(Oc3c(F)cc(Nc4cc(Cl)nc(N)n4)cc3F)c12 | TEK | cell-free assay, competition with immobilised ligand | 0.1 µM | remaining binding | 95% |
| Cc1sc(C(=O)NC2COC2)cc1-n1cc(NC(=O)Nc2c(F)cccc2Cl)cn1 | TEK | enzyme activity, inhibitor | 10 µM | remaining activity | 86.6% |
